Measurements pooled from the literature.
Protocols differ between the studies behind these lines.

With Cc1c(C)c2c(c(C)c1O)CCC(C)(C(=O)O)O2 (stereo not drawn) the IC50 was 70.2 µM (DPPH scavenging).
The viability of CC(=O)Nc1ccc(Oc2nnc(-c3ccc(Cl)cc3)c3ccccc23)cc1 is reported as 6.06% (MCF7; cell growth or viability, MTT; 1.25 µM, 24 h).
With COc1cc(/C=N/N=C/c2cc(OC)c(OC)c(OC)c2)cc(OC)c1OC the IC50 was 2390 µM (DPPH scavenging).
For C=CC(=O)NC1CCN(c2ncc3ncnc(Nc4ccc(Oc5ccc6c(c5)ncn6C)c(C)c4)c3n2)CC1, the EC50 was 0.0824 µM (SW-620; cell growth or viability).
The IC50 of CCN(CC)c1ccc(/C=N/c2ccc(F)c(Cl)c2)c(O)c1 is reported as 47.6 µM (DPPH scavenging).
CC(=NNC(=O)c1ccccc1Br)c1ccc(Nc2nnc(-c3ccc(Cl)cc3)c3ccccc23)cc1 gave a viability of 14.6% (MCF7; cell growth or viability, MTT; 2.5 µM, 24 h).
Cc1c(C(=O)O)ccc2c3n(nc12)[C@@H]1[C@H](C3)N(CC2CC2)[C@@]2(C(=O)Nc3cc(Cl)ccc32)[C@H]1c1cccc(Cl)c1F gave a GI50 of 0.00031 µM (SJSA-1; cell growth or viability).
With FC(F)(F)c1ccc(/C=N/N=C/c2ccc(C(F)(F)F)cc2)cc1 the IC50 was greater than 3000 µM (DPPH scavenging).
The viability of O=C(Nc1ccccc1)Nc1ccc(Oc2nnc(-c3ccc(Cl)cc3)c3ccccc23)cc1 is reported as 42.9% (MCF7; cell growth or viability, MTT; 0.156 µM, 24 h).
CCN(CC)c1ccc(/C=N/c2ccc(Cl)cc2)c(O)c1 gave an IC50 of 30.3 µM (DPPH scavenging).
For CC(=NNC(=O)c1ccccc1)c1ccc(Nc2nnc(-c3ccc(Cl)cc3)c3ccccc23)cc1, the viability was 13.7% (MCF7; cell growth or viability, MTT; 2.5 µM, 24 h).
For Brc1cccc(/C=N/N=C/c2cccc(Br)c2)c1, the IC50 was 2400 µM (DPPH scavenging).
